From ChEMBL document CHEMBL1122582, “Pyridonecarboxylic acids as antibacterial agents. 2. Synthesis and structure-activity relationships of 1,6,7-trisubstituted 1,4-dihydro-4-oxo-1,8-naphthyridine-3-carboxylic acids, including enoxacin, a new antibacterial agent” (J Med Chem, 1984)
In brackets after ≈: the same amount, converted by molar mass.

Experiments:
Format in all cases: functional
Staphylococcus aureus [1] = assay: Antibacterial activity against Staphylococcus aureus 209PJC-1
Procedure, shortened: (§1)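 Twofold agar dilution on Mueller-Hinton agar (pH 7.4). Inocula of approximately 10⁶ colony-forming units; growth read after 20-h incubation at 37 °C. MIC is given in micrograms per milliliter.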

Pseudomonas aeruginosa [2] = assay: Antibacterial activity against Pseudomonas aeruginosa Tsuchijima; procedure, shortened: as §1
Escherichia coli [3] = assay: Antibacterial activity against Escherichia coli NIHJ JC-2; procedure, shortened: as §1
Pseudomonas aeruginosa [4] = assay: Median effective dose against Pseudomonas aeruginosa 12 causing systemic infections
Procedure, shortened: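 Male Std-ddY mice (20 ± 2 g), groups of 10 or more, infected ip with P. aeruginosa 12 (4×10^3 cells). Compounds were suspended in 0.2% sodium carboxymethylcellulose and given orally at 0 and 6 h postinfection. Survival was scored after 1 week and the ED50 derived in mg/kg.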

Escherichia coli [5] = assay: Median effective dose against Escherichia coli P-5101 causing systemic infections.
Procedure, shortened: (§2)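 Male Std-ddY mice (20 ± 2 g), groups of 10 or more, infected ip with E. coli P-5101 (9×10^6 cells). Compounds were suspended in 0.2% sodium carboxymethylcellulose and dosed orally at 0 and 6 h postinfection. Survival was scored after 1 week and the ED50 derived in mg/kg.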

Staphylococcus aureus [6] = assay: Median effective dose against Staphylococcus aureus 50774 causing systemic infections
Procedure, shortened: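 Systemic infection given iv with S. aureus 50774 (5×10^8 cells) to male Std-ddY mice (20 ± 2 g), 10 or more per group. Oral dosing of compound suspended in 0.2% sodium carboxymethylcellulose at 0 and 6 h postinfection. ED50 in mg/kg from survival scored after 2 weeks.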

Escherichia coli [7] = assay: Median effective dose against Escherichia coli P-5101 causing systemic infections; procedure, shortened: as §2

CCn1cc(C(=O)O)c(=O)c2cc(F)c(N3CCCNCC3)nc21
MIC (Staphylococcus aureus [1]): 1.56 µg/mL (≈ 4.67 µM)
MIC (Pseudomonas aeruginosa [2]): 1.56 µg/mL (≈ 4.67 µM)
MIC (Escherichia coli [3]): 0.78 µg/mL (≈ 2.33 µM)

CCn1cc(C(=O)O)c(=O)c2cc(Cl)c(N3CCCC3)nc21
MIC (Staphylococcus aureus [1]): 12.5 µg/mL (≈ 38.8 µM)
MIC (Pseudomonas aeruginosa [2]): > 100 µg/mL
MIC (Escherichia coli [3]): > 100 µg/mL

CCn1cc(C(=O)O)c(=O)c2cc([N+](=O)[O-])c(N3CCCC3)nc21
MIC (Staphylococcus aureus [1]): 25 µg/mL (≈ 75.2 µM)
MIC (Pseudomonas aeruginosa [2]): > 100 µg/mL
MIC (Escherichia coli [3]): 100 µg/mL (≈ 301 µM)

CCn1cc(C(=O)O)c(=O)c2cc(F)c(N3CCCCCC3)nc21
MIC (Staphylococcus aureus [1]): 3.13 µg/mL (≈ 9.39 µM)
MIC (Pseudomonas aeruginosa [2]): 50 µg/mL (≈ 150 µM)
MIC (Escherichia coli [3]): 6.25 µg/mL (≈ 18.7 µM)

CCCCN1CCN(c2nc3c(cc2F)c(=O)c(C(=O)O)cn3CC)CC1
MIC (Staphylococcus aureus [1]): 3.13 µg/mL (≈ 8.31 µM)
MIC (Pseudomonas aeruginosa [2]): 25 µg/mL (≈ 66.4 µM)
MIC (Escherichia coli [3]): 3.13 µg/mL (≈ 8.31 µM)

C=Cn1cc(C(=O)O)c(=O)c2cc(F)c(N3CCN(C)CC3)nc21
ED50 (Pseudomonas aeruginosa [4]): 3.7 mg/kg
MIC (Staphylococcus aureus [1]): 3.13 µg/mL (≈ 9.42 µM)
MIC (Pseudomonas aeruginosa [2]): 0.78 µg/mL (≈ 2.35 µM)
ED50 (Escherichia coli [5]): 1.1 mg/kg
MIC (Escherichia coli [3]): 0.2 µg/mL (≈ 0.602 µM)
ED50 (Staphylococcus aureus [6]): 10.5 mg/kg

CCn1cc(C(=O)O)c(=O)c2cc(F)c(N3CCCC3)nc21
MIC (Staphylococcus aureus [1]): 0.39 µg/mL (≈ 1.28 µM)
MIC (Pseudomonas aeruginosa [2]): 3.13 µg/mL (≈ 10.3 µM)
MIC (Escherichia coli [3]): 1.56 µg/mL (≈ 5.11 µM)

CCn1cc(C(=O)O)c(=O)c2cc(F)c(N3CCN(Cc4ccccc4)CC3)nc21
MIC (Staphylococcus aureus [1]): 0.78 µg/mL (≈ 1.9 µM)
MIC (Pseudomonas aeruginosa [2]): 12.5 µg/mL (≈ 30.5 µM)
MIC (Escherichia coli [3]): 6.25 µg/mL (≈ 15.2 µM)

CCn1cc(C(=O)O)c(=O)c2cc(F)c(N3CCN(c4ccccc4)CC3)nc21
MIC (Staphylococcus aureus [1]): 6.25 µg/mL (≈ 15.8 µM)
MIC (Pseudomonas aeruginosa [2]): > 100 µg/mL
MIC (Escherichia coli [3]): 12.5 µg/mL (≈ 31.5 µM)

CCC(C)N1CCN(c2nc3c(cc2F)c(=O)c(C(=O)O)cn3CC)CC1 (configuration not stated)
MIC (Staphylococcus aureus [1]): 1.56 µg/mL (≈ 4.14 µM)
MIC (Pseudomonas aeruginosa [2]): 25 µg/mL (≈ 66.4 µM)
MIC (Escherichia coli [3]): 3.13 µg/mL (≈ 8.31 µM)

CCn1cc(C(=O)O)c(=O)c2ccc(N3CCN(C)CC3)nc21
MIC (Staphylococcus aureus [1]): 25 µg/mL (≈ 79 µM)
MIC (Pseudomonas aeruginosa [2]): 25 µg/mL (≈ 79 µM)
MIC (Escherichia coli [3]): 6.25 µg/mL (≈ 19.8 µM)

CCn1cc(C(=O)O)c(=O)c2cc(N)c(N3CCN(C)CC3)nc21
MIC (Staphylococcus aureus [1]): 25 µg/mL (≈ 75.4 µM)
MIC (Pseudomonas aeruginosa [2]): 12.5 µg/mL (≈ 37.7 µM)
MIC (Escherichia coli [3]): 1.56 µg/mL (≈ 4.71 µM)

CCn1cc(C(=O)O)c(=O)c2cc(F)c(N3CCOCC3)nc21
MIC (Staphylococcus aureus [1]): 1.56 µg/mL (≈ 4.86 µM)
MIC (Pseudomonas aeruginosa [2]): 6.25 µg/mL (≈ 19.5 µM)
MIC (Escherichia coli [3]): 3.13 µg/mL (≈ 9.74 µM)

O=C(O)c1cn(C(F)F)c2nc(N3CCNCC3)c(F)cc2c1=O
MIC (Staphylococcus aureus [1]): 6.25 µg/mL (≈ 18.3 µM)
MIC (Pseudomonas aeruginosa [2]): 6.25 µg/mL (≈ 18.3 µM)
MIC (Escherichia coli [3]): 0.78 µg/mL (≈ 2.28 µM)

CCn1cc(C(=O)O)c(=O)c2cc(F)c(NCCN)nc21
MIC (Staphylococcus aureus [1]): 25 µg/mL (≈ 85 µM)
MIC (Pseudomonas aeruginosa [2]): 50 µg/mL (≈ 170 µM)
MIC (Escherichia coli [3]): 6.25 µg/mL (≈ 21.2 µM)

CCn1cc(C(=O)O)c(=O)c2cc([N+](=O)[O-])c(N3CCN(C)CC3)nc21
MIC (Staphylococcus aureus [1]): 12.5 µg/mL (≈ 34.6 µM)
MIC (Pseudomonas aeruginosa [2]): 50 µg/mL (≈ 138 µM)
MIC (Escherichia coli [3]): 3.13 µg/mL (≈ 8.66 µM)

CCn1cc(C(=O)O)c(=O)c2cc(F)c(N3CCSCC3)nc21
MIC (Staphylococcus aureus [1]): 1.56 µg/mL (≈ 4.62 µM)
MIC (Pseudomonas aeruginosa [2]): 12.5 µg/mL (≈ 37.1 µM)
MIC (Escherichia coli [3]): 3.13 µg/mL (≈ 9.28 µM)

CCN1CCN(c2nc3c(cc2F)c(=O)c(C(=O)O)cn3CC)CC1
MIC (Staphylococcus aureus [1]): 0.78 µg/mL (≈ 2.24 µM)
MIC (Pseudomonas aeruginosa [2]): 3.13 µg/mL (≈ 8.98 µM)
MIC (Escherichia coli [3]): 0.78 µg/mL (≈ 2.24 µM)

CCn1cc(C(=O)O)c(=O)c2cc(F)c(N)nc21
MIC (Staphylococcus aureus [1]): > 100 µg/mL
MIC (Pseudomonas aeruginosa [2]): 50 µg/mL (≈ 199 µM)
MIC (Escherichia coli [3]): 1.56 µg/mL (≈ 6.21 µM)

CCn1cc(C(=O)O)c(=O)c2cc(F)c(N3CCCCCCC3)nc21
MIC (Staphylococcus aureus [1]): 12.5 µg/mL (≈ 36 µM)
MIC (Pseudomonas aeruginosa [2]): > 100 µg/mL
MIC (Escherichia coli [3]): 25 µg/mL (≈ 72 µM)

CCn1cc(C(=O)O)c(=O)c2cc(F)c(N3CCN(C=O)CC3)nc21
MIC (Staphylococcus aureus [1]): 3.13 µg/mL (≈ 8.99 µM)
MIC (Pseudomonas aeruginosa [2]): 12.5 µg/mL (≈ 35.9 µM)
MIC (Escherichia coli [3]): 1.56 µg/mL (≈ 4.48 µM)

CCn1cc(C(=O)O)c(=O)c2cc(N)c(N3CCNCC3)nc21
MIC (Staphylococcus aureus [1]): > 100 µg/mL
MIC (Pseudomonas aeruginosa [2]): 6.25 µg/mL (≈ 19.7 µM)
MIC (Escherichia coli [3]): 3.13 µg/mL (≈ 9.86 µM)

CCCN1CCN(c2nc3c(cc2F)c(=O)c(C(=O)O)cn3CC)CC1
MIC (Staphylococcus aureus [1]): 1.56 µg/mL (≈ 4.3 µM)
MIC (Pseudomonas aeruginosa [2]): 12.5 µg/mL (≈ 34.5 µM)
MIC (Escherichia coli [3]): 1.56 µg/mL (≈ 4.3 µM)

O=C(O)c1cn(CCF)c2nc(N3CCNCC3)c(F)cc2c1=O
MIC (Staphylococcus aureus [1]): 0.39 µg/mL (≈ 1.15 µM)
MIC (Pseudomonas aeruginosa [2]): 0.78 µg/mL (≈ 2.31 µM)
MIC (Escherichia coli [3]): 0.2 µg/mL (≈ 0.591 µM)

CCn1cc(C(=O)O)c(=O)c2cc(N)c(N3CCCC3)nc21
MIC (Staphylococcus aureus [1]): > 100 µg/mL
MIC (Pseudomonas aeruginosa [2]): > 100 µg/mL
MIC (Escherichia coli [3]): > 100 µg/mL

CCn1cc(C(=O)O)c(=O)c2ccc(N3CCCC3)nc21
MIC (Staphylococcus aureus [1]): 12.5 µg/mL (≈ 43.5 µM)
MIC (Pseudomonas aeruginosa [2]): > 100 µg/mL
MIC (Escherichia coli [3]): 25 µg/mL (≈ 87 µM)

CCn1cc(C(=O)O)c(=O)c2cc(C#N)c(N3CCN(C)CC3)nc21
MIC (Staphylococcus aureus [1]): 12.5 µg/mL (≈ 36.6 µM)
MIC (Pseudomonas aeruginosa [2]): 12.5 µg/mL (≈ 36.6 µM)
MIC (Escherichia coli [3]): 1.56 µg/mL (≈ 4.57 µM)

CCn1cc(C(=O)O)c(=O)c2cc(F)c(N3CCN(C(C)=O)CC3)nc21
MIC (Staphylococcus aureus [1]): 3.13 µg/mL (≈ 8.64 µM)
MIC (Pseudomonas aeruginosa [2]): 50 µg/mL (≈ 138 µM)
MIC (Escherichia coli [3]): 3.13 µg/mL (≈ 8.64 µM)

CCn1cc(C(=O)O)c(=O)c2cc([N+](=O)[O-])c(N3CCNCC3)nc21
MIC (Staphylococcus aureus [1]): 6.25 µg/mL (≈ 18 µM)
MIC (Pseudomonas aeruginosa [2]): 25 µg/mL (≈ 72 µM)
MIC (Escherichia coli [3]): 6.25 µg/mL (≈ 18 µM)

CCn1cc(C(=O)O)c(=O)c2cc(C#N)c(N3CCCC3)nc21
MIC (Staphylococcus aureus [1]): 3.13 µg/mL (≈ 10 µM)
MIC (Pseudomonas aeruginosa [2]): 25 µg/mL (≈ 80 µM)
MIC (Escherichia coli [3]): 12.5 µg/mL (≈ 40 µM)

CN1CCN(c2nc3c(cc2F)c(=O)c(C(=O)O)cn3CCF)CC1
MIC (Staphylococcus aureus [1]): 0.78 µg/mL (≈ 2.21 µM)
MIC (Pseudomonas aeruginosa [2]): 1.56 µg/mL (≈ 4.43 µM)
MIC (Escherichia coli [3]): 0.2 µg/mL (≈ 0.568 µM)

CCn1cc(C(=O)O)c(=O)c2cc(F)c(N3CCCCC3)nc21
MIC (Staphylococcus aureus [1]): 0.78 µg/mL (≈ 2.44 µM)
MIC (Pseudomonas aeruginosa [2]): 12.5 µg/mL (≈ 39.1 µM)
MIC (Escherichia coli [3]): 6.25 µg/mL (≈ 19.6 µM)

CCn1cc(C(=O)O)c(=O)c2cc(F)c(N3CCNC(=O)C3)nc21
MIC (Staphylococcus aureus [1]): 6.25 µg/mL (≈ 18.7 µM)
MIC (Pseudomonas aeruginosa [2]): 12.5 µg/mL (≈ 37.4 µM)
MIC (Escherichia coli [3]): 0.78 µg/mL (≈ 2.33 µM)

CCn1cc(C(=O)O)c(=O)c2cc(Cl)c(N3CCN(C)CC3)nc21
MIC (Staphylococcus aureus [1]): 6.25 µg/mL (≈ 17.8 µM)
MIC (Pseudomonas aeruginosa [2]): 12.5 µg/mL (≈ 35.6 µM)
MIC (Escherichia coli [3]): 1.56 µg/mL (≈ 4.45 µM)

CCn1cc(C(=O)O)c(=O)c2cc(C#N)c(N3CCNCC3)nc21
MIC (Staphylococcus aureus [1]): 6.25 µg/mL (≈ 19.1 µM)
MIC (Pseudomonas aeruginosa [2]): 6.25 µg/mL (≈ 19.1 µM)
MIC (Escherichia coli [3]): 1.56 µg/mL (≈ 4.77 µM)

CCn1cc(C(=O)O)c(=O)c2cc(F)c(N3CCNCC3)nc21 [ENOXACIN]
MIC (Staphylococcus aureus [1]): 0.78 µg/mL (≈ 2.44 µM)
MIC (Pseudomonas aeruginosa [2]): 0.78 µg/mL (≈ 2.44 µM)
MIC (Escherichia coli [3]): 0.2 µg/mL (≈ 0.624 µM)

CCn1cc(C(=O)O)c(=O)c2ccc(C)nc21 [NALIDIXIC ACID]
MIC (Pseudomonas aeruginosa [2]): 50 µg/mL (≈ 215 µM)
MIC (Escherichia coli [3]): 1.56 µg/mL (≈ 6.72 µM)

CCn1cc(C(=O)O)c(=O)c2cnc(N3CCNCC3)nc21 [PIPEMIDIC ACID]
ED50 (Pseudomonas aeruginosa [4]): 70.8 mg/kg
MIC (Staphylococcus aureus [1]): 6.25 µg/mL (≈ 20.6 µM)
MIC (Pseudomonas aeruginosa [2]): 6.25 µg/mL (≈ 20.6 µM)
ED50 (Escherichia coli [7]): 12.8 mg/kg
